Source: publication PMC5518655 (Acta Pharmaceutica Sinica. B, 2017)

Assays:
DENV2 NS2B/NS3 protease = DENV2 NS2B/NS3 protease (Dengue virus type 2, UniProt P14340); experiment: In vitro DENV2 NS2B/NS3 protease assay with fluorogenic peptide substrate; format: biochemical; conditions: for inhibition at 50 µM: read-out: inhibition at 50 µmol/L (preliminary screening)
In short: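 Screened at 50 µmol/L; IC50 measured only when inhibition exceeded 10%. DENV2 NS2B-NS3 (0.57 µmol/L) and test compound in DMSO, in Tris–HCl pH 8.5, preincubated 10 min at 37 °C, 200 rpm. […] added, shaken 60 min more; fluorescence read, blank-subtracted. Triplicates, 3 independent experiments, mean±SD; IC50 read graphically from log concentration vs % inhibition.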

DEN2 serine protease = conditions: cited from earlier work

DENV2 NS2B/NS3 protease, sequence (P14340 1476-2093 limits assumed): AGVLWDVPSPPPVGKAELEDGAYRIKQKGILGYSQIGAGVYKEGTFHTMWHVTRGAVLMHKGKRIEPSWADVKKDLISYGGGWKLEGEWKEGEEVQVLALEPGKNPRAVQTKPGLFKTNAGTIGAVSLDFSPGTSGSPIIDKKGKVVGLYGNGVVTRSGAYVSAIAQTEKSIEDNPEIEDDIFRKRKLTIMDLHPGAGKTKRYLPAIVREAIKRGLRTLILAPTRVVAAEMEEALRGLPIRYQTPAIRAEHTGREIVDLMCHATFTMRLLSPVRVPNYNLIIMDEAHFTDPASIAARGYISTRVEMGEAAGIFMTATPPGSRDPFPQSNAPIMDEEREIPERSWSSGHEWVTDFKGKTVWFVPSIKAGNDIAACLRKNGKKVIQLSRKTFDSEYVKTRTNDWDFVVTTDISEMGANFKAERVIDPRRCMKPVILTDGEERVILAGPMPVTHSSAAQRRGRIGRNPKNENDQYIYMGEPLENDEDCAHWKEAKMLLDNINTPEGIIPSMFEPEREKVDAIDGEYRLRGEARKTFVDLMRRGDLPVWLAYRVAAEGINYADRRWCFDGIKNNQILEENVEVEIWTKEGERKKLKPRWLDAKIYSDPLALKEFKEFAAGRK
DENV2 NS2B/NS3 protease, sequence (P14340 1346-1475 partner limits assumed): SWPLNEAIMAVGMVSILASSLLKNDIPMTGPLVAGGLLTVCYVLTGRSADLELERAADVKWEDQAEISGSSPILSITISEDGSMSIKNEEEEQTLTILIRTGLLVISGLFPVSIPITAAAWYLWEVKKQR

In the case of `O=C1C(=Cc2ccc([N+](=O)[O-])cc2)CN(CC(=O)c2ccc(F)cc2)CC1=Cc1ccc([N+](=O)[O-])cc1` [Compound 4e, 1-(2-(4-Fluorophenyl)-2-oxoethyl)-3,5-bis(4-nitrobenzylidene)piperidin-4-one], the IC50 (DENV2 NS2B/NS3 protease) is reported as 15.2 ± 1.1 µM and the inhibition at 50 µM (DENV2 NS2B/NS3 protease) is reported as over 10%.

For `CC(C)=CC[C@@H]1C(C)=CC[C@@H](c2ccccc2)[C@@H]1C(=O)c1c(O)cc(O)cc1O` [4-hydroxypanduratin A], the Ki (DEN2 serine protease) is listed as 21 µM.

`COc1ccc(C(=O)CN2CC(=Cc3ccc([N+](=O)[O-])cc3)C(=O)C(=Cc3ccc([N+](=O)[O-])cc3)C2)cc1` [Compound 4j, 1-(2-(4-Methoxyphenyl)-2-oxoethyl)-3,5-bis(4-nitrobenzylidene)piperidin-4-one] showed an IC50 (DENV2 NS2B/NS3 protease) of 16.2 ± 1.3 µM and an inhibition at 50 µM (DENV2 NS2B/NS3 protease) of over 10%.

In the case of `COc1cc(O)c(C(=O)[C@@H]2[C@H](CC=C(C)C)C(C)=CC[C@H]2c2ccccc2)c(O)c1` [Panduratin A, panduratin A, reference compound], the IC50 (DENV2 NS2B/NS3 protease) is listed as 57.3 ± 1.3 µM and the Ki (DEN2 serine protease) is listed as 25 µM.
